ChEMBL document CHEMBL4024711, “Design, synthesis and biological evaluation of novel nitric oxide-donating protoberberine derivatives as antitumor agents” (Eur J Med Chem, 2017)
The source made the active and inactive calls. No cut-off for these calls is given here.

Tests used:
HCT-116 = test: Cytotoxicity against human HCT116 cells after 72 hrs by MTT assay; assay type: functional, cell-based; conditions: HCT-116, 72 h
Outline: (§1)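 MTT assay. Cells were plated and grown 24 h at 37 °C, 5% CO2, then exposed to compound in medium with 0.1% DMSO for 72 h. MTT (5 mg/mL in PBS) was added for 4 h and absorbance read at 490 nm. IC50 was taken from dose-response curves; at least three independent experiments.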

L02 = test: Cytotoxicity against human LO2 cells after 72 hrs by MTT assay; assay type: cell-based; conditions: L02, 72 h; outline: as §1
HepG2 = test: Cytotoxicity against human HepG2 cells after 72 hrs by MTT assay; assay type: functional, cell-based; conditions: HepG2, 72 h; outline: as §1
SMMC-7721 = test: Cytotoxicity against human SMMC7721 cells after 72 hrs by MTT assay; assay type: functional, cell-based; conditions: SMMC-7721, 72 h; outline: as §1
HL-60 = test: Cytotoxicity against human HL60 cells after 72 hrs by MTT assay; assay type: functional, cell-based; conditions: HL-60, 72 h; outline: as §1
[1] = Induction of NO release assessed as nitrite formation in PBS at 100 uM up to 300 mins by Griess assay
Outline: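 Compound at 100 μM was incubated at 37 °C in PBS, pH 7.4, containing 2% DMSO and 5.0 mM L-cysteine, in acellular or HepG2 cell lysates, and sampled over time. Samples were mixed with Griess reagent at 37 °C for 15 min and read at 540 nm. Nitrite was quantified against a sodium nitrite standard curve, in triplicate.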

SMILES | IC50 (HCT-116) | IC50 (L02) | IC50 (HepG2) | IC50 (SMMC-7721) | IC50 (HL-60) | Activity [1]
COc1ccc2cc3[n+](cc2c1OC)CCc1cc2c(cc1-3)OCO2 [BERBERINE CHLORIDE] | 40 µM | 71.5 µM | 49 µM | 25.9 µM | 27.4 µM | –
COc1ccc2c(c1OCCCCCCCCO[N+](=O)[O-])CN1CCc3cc4c(cc3C1C2)OCO4 (configuration not stated) | – | – | > 100 µM | – | – | –
COc1ccc2cc3[n+](cc2c1OCCCCCCCCO[N+](=O)[O-])CCc1cc2c(cc1-3)OCO2 | 1.58 µM | 33.8 µM | 2.47 µM | 2.82 µM | 1.42 µM | Active
